Screens from PubChem.
ASAP1 GAP inh = inhibitors of human ASAP1 ArfGAP activity; inhibition, % at 16.5 µM; 360,000 tested, 0.19% active; Q9ULH1; ASAP1-stimulated ARF1 GTP hydrolysis, GDP FP detection; in the data active = inhibition above about 25%
Target sequence (Q9ULH1 325-724 limits assumed): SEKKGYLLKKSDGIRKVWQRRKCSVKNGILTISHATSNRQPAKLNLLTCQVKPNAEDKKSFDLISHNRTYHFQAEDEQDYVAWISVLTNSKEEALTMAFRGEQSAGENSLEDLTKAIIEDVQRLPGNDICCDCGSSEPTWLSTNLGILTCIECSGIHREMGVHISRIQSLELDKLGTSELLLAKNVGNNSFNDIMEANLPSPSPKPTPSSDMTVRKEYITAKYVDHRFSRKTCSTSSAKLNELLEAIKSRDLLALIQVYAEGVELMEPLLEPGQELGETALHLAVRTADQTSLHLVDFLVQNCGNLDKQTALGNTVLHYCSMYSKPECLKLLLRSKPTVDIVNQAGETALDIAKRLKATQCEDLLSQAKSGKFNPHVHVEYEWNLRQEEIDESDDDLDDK
VIM-2 inh = inhibitors of Pseudomonas aeruginosa VIM-2 metallo-beta-lactamase. inhibition, % at 5.6 µM. purified VIM-2, nitrocefin hydrolysis, epi-absorbance fluorescence. 290,000 tested, 0.89% active;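 active = inhibition above the mean of all tested compounds plus 3 SD, cutoff set per screening run, cut at about 7.5% in these data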;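 also: red hydrolysis product quenches plate fluorescence so inhibitors raise well fluorescence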
IMP-1 inh = blocks Pseudomonas aeruginosa IMP-1 metallo-beta-lactamase | purified IMP-1, nitrocefin hydrolysis, epi-absorbance fluorescence | inhibition, % at 5.6 µM | 290,000 tested, 0.45% active;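 active = inhibition above the mean plus 3 SD of all compounds in the same screening run, cut at about 4.5% in these data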
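Assay system: purified IMP-1; Quantity: IMP-1 0.2 nM before substrate addition; Medium: HEPES buffer pH 7.1 with ZnSO4 and Brij 35; Incubation: 15 min enzyme–compound preincubation, then 25 min nitrocefin reaction, 25 °C; Signal: fluorescence quenching readout, ex 480/em 530 nm; Controls: DMSO with and without IMP-1; Repeats: singlicate testing.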
PHOSPHO1 inh = blocks human PHOSPHO1 phosphatase activity. inhibition, % at 13.3 µM. recombinant PHOSPHO1, absorbance phosphatase assay. AID 1565. 290,000 tested, 1.1% active; in the data active = inhibition above about 60%
Target sequence (Q8TCT1 whole entry, looked up): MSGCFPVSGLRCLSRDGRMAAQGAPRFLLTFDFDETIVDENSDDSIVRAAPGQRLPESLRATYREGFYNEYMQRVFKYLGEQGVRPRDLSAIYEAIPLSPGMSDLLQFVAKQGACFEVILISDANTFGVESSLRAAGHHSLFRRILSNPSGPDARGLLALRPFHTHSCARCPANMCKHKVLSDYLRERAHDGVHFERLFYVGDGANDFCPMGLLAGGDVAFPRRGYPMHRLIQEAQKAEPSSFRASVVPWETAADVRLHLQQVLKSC
ARFGAP1 inhibitor = inhibitors of rat ARFGAP1 | inhibition, % at 16.5 µM | Arfgap1-stimulated ARF1 GTP hydrolysis, GDP FP detection | Q62848 | 360,000 tested, 0.26% active;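 active = inhibition above a per-plate limit, mean inhibition of low control wells plus 3 SD, cut at about 25% in these data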
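Material: truncated rat Arfgap1 GAP domain; Incubation: compound-enzyme preincubation 20 min, reaction 120 min, detection 60 min, 25 °C; Read-out: percent inhibition of Arfgap1-stimulated GTP hydrolysis; Technique: FP, GDP Alexa 633 tracer displaced from anti-GDP antibody, 620/688 nm; Controls: No-Arfgap1 wells (100%) versus DMSO full-reaction wells (0%); Replication: single well per compound.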
Calb FLC = C. albicans growth modulation with fluconazole; C. albicans CaCi-2 + fluconazole, Alamar Blue growth, 48 h; growth inhibition, % (no concentration beside the values); 300,000 tested, 0.57% active;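 active = growth inhibition above about 58% in most replicates, limit read from the data, passing the limit was not always enough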;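 also: all wells also contain fluconazole at 8 µg/ml as a sub-toxic cotreatment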
Numbers stand for hits; . = inactive; ? = inconclusive; / = no result given; ! = not confirmed by another sample. A selection: hits, their analogues and other compounds. The true share with any hit is near 2.6%.

SMILES	ASAP1 GAP inh	VIM-2 inh	IMP-1 inh	PHOSPHO1 inh	ARFGAP1 inhibitor	Calb FLC
Cc1ccccc1NCc1ccc(O)c2ncccc12	.	.	.	71	.	.
Nc1nonc1C(=O)N/N=C/c1cc(Br)ccc1O	.	.	.	.	.	101
Cc1ccc(C2CC(=O)N3CN(Cc4ccco4)CSC3=C2C#N)cc1 (stereo unspecified)	.	.	.	76	.	.
CCOC(=O)C1CSCCS(=O)(=O)N1Cc1ccccc1F (stereo unspecified)	.	/	/	/	.	/
COc1cc(C(=O)N/N=C(\Cc2ncc[nH]2)c2ccccc2)cc(OC)c1OC	.	.	.	.	.	.
CC(=O)N1CCc2cc(S(=O)(=O)CCC(=O)NCCc3ccc(Cl)cc3)ccc21	.	.	.	65	.	.
COc1ccc(-c2nnc(Nc3nc4c(OC)cccc4s3)o2)c(OC)c1	.	.	.	.	.	101
Cc1cccc2nc(-c3ccccc3)c(-c3ccc(CN4CCC(n5cc(-c6ccccc6)[nH]c5=O)CC4)cc3)nc12	.	/	/	/	.	/
COC(=O)N1C[C@H](OC(=S)Nc2ccc(OC)cc2OC)[C@H]2C[C@@H]1c1ccccc1O2	.	/	/	/	.	/
N#Cc1c(NC(=O)c2nc3ncccn3n2)sc2c1CCCCC2	.	.	.	.	.	95
COc1ccc(-c2cc(=O)c3c(OC)c(OC)c(OC)c(OC)c3o2)cc1OC	.	10!	.	.	.	/
CCN(CC)c1ncnc2c1sc1nc(N3CCOCC3)c3c(c12)CCC3	/	.	7.0	.	/	/
O=c1nc2c(O)cccn2c2c1c(=O)[nH]c1ccccc12	.	.	8.3	.	.	.
Cc1nn(-c2ccccc2)nc1C(=O)Nc1ccccc1C(=O)NCC1CC1	.	/	/	/	.	/
CN(C)c1ncnc2c1NC1=C(S2)C(=NCCCC(=O)O)CC(C)(C)C1	.	.	.	86.6	.	.
O=C(CSc1nc2[nH]ncc2c(=O)[nH]1)NCc1ccccc1Cl	.	.	.	.	.	.
FC(F)(F)c1ccccc1-n1c(-c2cnccn2)n[nH]c1=S	.	.	.	74	.	.
C/C(=N\NC(=O)c1ccc(Cl)cc1)c1ccccn1	.	.	.	.	.	.
CC1CC(C)C[N+](=C2C=C(N3CCCC3)CC(C)(C)C2)C1 (stereo unspecified)	.	.	.	.	.	.
Cc1cccc(NC(=S)NNC(=O)c2ccc(Br)o2)c1	.	.	.	88	.	.
C[C@@H]1ON(C)[C@H]2C[C@H]3c4[nH]c5cccc(Br)c5c4CCN3C(=O)[C@@H]12	.	/	/	/	.	/
c1ccc2[nH]c(-c3ccnc4ccccc34)nc2c1	.	.	.	89.0!	.	.
N#Cc1cccc(C(c2nnnn2C2CCCC2)N2CCCCCC2)c1 (stereo unspecified)	.	.	.	62	.	.
COC(=O)CSC1=C(C#N)C(=O)NC(c2ccccc2)S1 (stereo unspecified)	.	.	.	98	.	.
CCOc1ccc(C2CC(c3ccc(CC)cc3)Nc3nc(N)nn32)cc1 (stereo unspecified)	.	.	.	.	.	.
SMILES	ASAP1 GAP inh	VIM-2 inh	IMP-1 inh	PHOSPHO1 inh	ARFGAP1 inhibitor	Calb FLC
O=[N+]([O-])c1ccc(N/N=C/c2ccc(O)c(O)c2O)c(S(=O)(=O)N2CCOCC2)c1	.	.	.	.	.	99.9
CCOc1ccc(-c2nnc3ccc(SCc4ccc(C(=O)OC)o4)nn23)cc1	.	.	.	95	.	.
C(=C\c1ccccc1)/CN1CCN(C(CCc2ccccc2)c2nnnn2C2CCCC2)CC1 (stereo unspecified)	.	/	/	/	.	/
Cc1cc(-c2cc(C(=O)O)c3ccccc3n2)c(C)s1	.	.	.	.	.	80
CC(C)[C@H](N)C(=O)N[C@H](C(=O)N1CCC2CCN(Cc3ccccc3)CC21)C(C)C (stereo partly specified)	.	/	/	/	.	/
O=C(COC(=O)c1ccccc1)NC12CC3CC(CC(C3)C1)C2	.	/	/	/	.	/
Cc1ccc(-n2nc3c(=O)n(CCCC(=O)NCCN4CCN(C)CC4)nc(C)c3c2C)cc1	.	.	4.9	.	.	.
CCOC(=O)c1ccc(-c2ccc(C3Nc4ccccc4C(=O)N3O)o2)cc1 (stereo unspecified)	.	.	.	.	.	90.7
CC1(C)OC(=O)C2=C(C[C@@H](C3CCCCC3)O[C@@H]2c2ccc(F)cc2)O1	.	/	/	/	.	/
CN1C(=O)N(C)c2cccc3cccc1c23	.	9.3	.	.	.	.
c1ccc(C(c2c[nH]c3ccccc23)c2c[nH]c3ccccc23)nc1	.	.	.	.	.	.
Clc1cccc(-c2ccc(CNCc3ccccn3)o2)c1	.	11	.	.	.	.
CC(=O)Oc1ccc2c(=O)c(-c3nc4ccccc4s3)coc2c1	.	.	.	.	.	89
COC(=O)C1=C(C)NC(=S)NC1c1cccc(OC)c1 (stereo unspecified)	.	/	/	/	.	/
O=C(NC(=S)Nc1nc(-c2ccc(Br)cc2)cs1)c1ccco1	.	.	.	.	.	?
Cc1ccccc1-c1n[nH]c(=S)o1	.	.	.	96	.	.
Cc1scc(C(=O)N/N=C/c2ccco2)c1C	.	.	.	.	.	.
Cc1ccc(-n2nc3c(=O)n(CCCC(=O)NCc4ccco4)nc(C)c3c2C)cc1	.	.	.	64	.	.
Cc1cc(C)cc([C@H]2C[C@]34CN(Cc5ccccc5)S(=O)(=O)[C@H]3C[C@H]2O4)c1	.	/	/	/	.	/
COC(=O)C1(C(=O)OC)C[C@H](c2ccc(OC)cc2)N(Cc2ccccc2OC)[C@@H]1c1cccs1	.	/	/	/	.	/
Cc1cc(C)nc(/N=c2/ssnc2Cl)c1	.	.	.	.	.	.
CCN(CC)S(=O)(=O)c1ccc(N/N=C(\C)c2ccc(OC)cc2O)nc1	.	.	.	.	.	91
Cc1cccc(C)c1NC(=O)C(c1ccc(C#N)cc1)n1c(=O)c(-c2ccccc2)nc2ccccc21 (stereo unspecified)	.	/	/	/	.	/
S=C(Nc1cccc2ccccc12)NN1CCOCC1	.	.	.	94	.	.
COc1cc(C(=O)NN=C2c3ccccc3-c3ccccc32)cc(OC)c1OC	.	/	/	/	.	/
CC(C)[C@H]1C(=O)Nc2ccccc2N1C(=O)N[C@@H](Cc1ccccc1)C(=O)N[C@H](Cc1ccccc1)C(=O)O	.	.	.	.	.	.
COc1ccccc1/C=N\NC(=O)c1c(C)nc2ccc(Cl)cn12	.	.	.	.	.	.
O=c1[nH]c2ccccc2nc1-c1cccs1	.	.	.	.	.	?
CCc1ccc(OCC(=O)NNC(=S)NC(=O)C2CCCCC2)c(Br)c1	.	.	.	.	.	84
CCN(CC)c1ccc(/C=C/C(=O)C2C(=O)C=C(C)OC2=O)cc1 (stereo unspecified)	.	.	7.4	.	.	.
